# A selection: hits, their analogues and other compounds. The true share with any hit is near 3.1%.
# KCNQ1 block: human KCNQ1 channel inhibition; P51787; CHO-K1 KCNQ1, FluxOR thallium flux fluorescence; stronger effect = higher value; B-score at 10 µM; 310,000 tested, 1.3% active; AID 2642;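 active = compounds whose thallium flux B-score, printed positive for inhibition, exceeds three library SD while starting fluorescence stays within three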;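 also: channel opened by potassium depolarization with thallium stimulus after 20 min compound exposure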
# KCNQ1 pot: human KCNQ1 channel potentiation or activation; 310,000 tested, 0.35% active; CHO-K1 KCNQ1, thallium flux FluxOR fluorescence; stronger effect = higher value; P51787; B-score at 10 µM;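 active = fluorescence ratio B-score, a plate-corrected score, at least three library SD, with initial intensity B-score within 5 SD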
#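 System: CHO-K1 cells stably expressing KCNQ1 / Medium: assay buffer for compound exposure, DMSO matched across wells / Reagent: thallium- and potassium-containing depolarizing buffer / Compound: one concentration, matched DMSO / Incubation: 20 min compound pretreatment at room temperature / Measured by: kinetic FluxOR fluorescence, 10 s baseline plus 110 s post-stimulus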
# hERG protect: compounds protecting human hERG from proarrhythmic drug block; Q12809; CHO-hERG, FluxOR thallium flux, dofetilide IC70 present; activation (rescue from dofetilide block), less the hit threshold, % at 10 µM; 310,000 tested, 0.51% active; AID 1511;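 active = activation above the mean of controls blocked by dofetilide plus 5 SD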;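 also: thallium influx through hERG after potassium depolarization seen as dye fluorescence rise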
# KCNK3 inh: human KCNK3 channel inhibition, primary screen; O14649; CHO-KCNK3 thallium flux, FluxOR fluorescence; stronger effect = lower value; 340,000 tested, 0.84% active; B-score at 10 µM; AID 602410;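 active = B-score under library mean minus 4 SD, starting fluorescence ratio at most library mean plus 5 SD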;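 also: more negative B-score means stronger inhibition of thallium flux through KCNK3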
# KCNK9 block: blocks the human KCNK9 two-pore domain potassium channel; Q9NPC2; HEK293 KCNK9, FluxOR thallium flux fluorescence; stronger effect = lower value; B-score at 10 µM; 310,000 tested, 1.2% active;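 active = ratio B-score over 3 SD below the library mean, with starting fluorescence within 5 SD of its mean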;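 also: negative B-score means less thallium flux so channel inhibition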
# Target sequence (Q9NPC2 whole entry, looked up, the tested form may be a part): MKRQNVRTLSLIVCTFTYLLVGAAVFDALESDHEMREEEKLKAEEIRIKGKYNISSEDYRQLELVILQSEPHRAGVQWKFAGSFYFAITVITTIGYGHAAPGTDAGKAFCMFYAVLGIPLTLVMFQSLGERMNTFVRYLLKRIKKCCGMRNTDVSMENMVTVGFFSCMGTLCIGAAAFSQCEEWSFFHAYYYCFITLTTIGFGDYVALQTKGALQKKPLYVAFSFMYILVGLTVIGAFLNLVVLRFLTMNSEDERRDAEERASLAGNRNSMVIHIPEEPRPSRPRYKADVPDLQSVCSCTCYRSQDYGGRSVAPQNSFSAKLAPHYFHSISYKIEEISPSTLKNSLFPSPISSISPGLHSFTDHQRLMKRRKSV
# KCNQ1 block val: reconfirmed blocker of the human KCNQ1 potassium channel; shares compounds with KCNQ1 block; KCNQ1 cell line, FluxOR thallium flux fluorescence; inhibition, % at 10 µM; 1,600 tested, 93% active; AID 588353;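 active = primary screen active, with duplicate mean exceeding buffer control mean plus 3 SD of buffer wells, cut at about 28% in these data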
# CHO Tl flux: activity in parental CHO cells lacking KCNQ1; shares compounds with KCNQ1 block; parental CHO-K1, FluxOR thallium flux fluorescence ratio; stronger effect = lower value; zero means no signal rise above baseline; fluorescence ratio (Tl flux) at 10 µM; 1,600 tested, 21% active;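 active = mean of duplicate thallium-flux fluorescence ratios in parental host cells more than 5 SD below the buffer control mean, cut at about 0.38 in these data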;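 also: ratio is peak minus minimum fluorescence divided by baseline fluorescence; actives read low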
# KCNQ1 ephys val: blocks human KCNQ1 current in automated patch clamp. shares compounds with KCNQ1 block. KCNQ1-CHO cells. calls only at 10 µM. 490 tested, 20% active;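 active = KCNQ1 current drop exceeding 3 SD of negative control wells, seen in both duplicate runs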;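 also: steady state current during a 2 s step from -80 to +40 mV; negative values mean current inhibition and positive values mean potentiation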
# KCNQ2 inh: rat KCNQ2 inhibition in KCNQ1 inhibitor specificity screen; shares compounds with KCNQ1 block; KCNQ2 cells, FluxOR thallium flux fluorescence; inhibition, % at 10 µM; 1,600 tested, 71% active; AID 651746;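 active = mean percent inhibition of the KCNQ2 thallium signal more than 5 SD above the buffer-only control wells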;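 also: KCNQ2 expressed in CHO cells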
# KCNQ1 KCNE1 spec: human KCNQ1/KCNE1 inhibition in KCNQ1 specificity screen; shares compounds with KCNQ1 block; KCNQ1/KCNE1 cells, FluxOR thallium flux fluorescence; inhibition, % at 10 µM; 1,600 tested, 77% active;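 active = mean percent inhibition of duplicate wells above the buffer-only control mean plus 3 SD of those controls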
# Numbers stand for hits; n = inactive; x = no result shown; + = active, no number.
SMILES,KCNQ1 block,KCNQ1 pot,hERG protect,KCNK3 inh,KCNK9 block,KCNQ1 block val,CHO Tl flux,KCNQ1 ephys val,KCNQ2 inh,KCNQ1 KCNE1 spec
Cc1ccccc1NC(NC(=O)c1cccs1)C(Cl)(Cl)Cl (stereo unspecified),13,n,n,n,n,120.5,n,n,n,114.5%
CC(C(=O)NCc1ccccc1)N1C(=O)c2ccccc2C1=O (stereo unspecified),7,n,n,n,n,28,n,x,n,n
O=C(NNC(=O)C1CCC1)c1ccc(Cl)cc1,n,n,n,n,n,x,x,x,x,x
Cc1ccc(NC(=O)CC(N)=S)cc1,n,n,n,n,n,x,x,x,x,x
Cc1cc2nc3c(=O)[nH]c(=S)[nH]c3nc2cc1NC(=O)C(F)(F)F,11,n,n,n,-7.24,65.5,0.326,x,n,151.0%
CC(C)(C)C(=O)COC(=O)c1cc(-c2ccncc2)nc2ccccc12,7,n,n,n,n,52,n,x,92%,48%
Cc1ccc(C)c(S(=O)(=O)NCc2ccc(C(=O)N3CCC(Cc4ccccc4)CC3)cc2)c1,7,n,n,n,n,77,n,x,92%,95%
Cc1ccc(-c2nn(-c3ccc(F)cc3)cc2C(=O)N(C)CC(=O)Nc2ccc(N3CCOCC3)cc2)cc1,n,n,n,n,n,x,x,x,x,x
Cc1nc2nc(-c3cccs3)cn2nc1C,7,n,n,n,n,104.0,0.338,x,n,n
CCCCNc1c(-c2ccc(SC(C)CC)c(OC)c2)nc2ccc(Cl)cn12 (stereo unspecified),x,x,x,n,x,x,x,x,x,x
Cc1ccc(S(=O)(=O)NC(C)C(c2cccs2)N2CCN(c3ccccc3)CC2)cc1 (stereo unspecified),7,n,n,n,n,67.5,n,x,88.7%,92.0%
Cc1c(NC(=O)CCCCCN2C(=O)c3ccccc3C2=O)c(=O)n(-c2ccccc2)n1C,n,n,n,n,n,x,x,x,x,x
CCOC(=O)c1cc(C#N)c(Oc2ccccc2OC)nc1-c1ccccc1,7,n,n,n,n,92,n,n,80%,94%
CCn1nc(NC(=O)c2ccccc2)c2cc3cccc(C)c3nc21,6,n,n,n,n,151.5,n,n,n,141.5%
CCOC(=O)/C(=N\Nc1cccc(C(F)(F)F)c1)N1CCOCC1,n,n,n,n,n,x,x,x,x,x
Cc1onc(-c2ccccc2)c1C(=O)Nc1nc(-c2ccc(F)c(F)c2)cs1,7,n,n,n,n,103.5,n,n,109.0%,120.0%
CCn1c(SCC(=O)Nc2ccc(OC)cc2)nc2c(c1=O)SCC2,n,n,n,n,n,x,x,x,x,x
Cc1cccc(N2C(=O)CC(N3CCC(c4nc5ccccc5[nH]4)CC3)C2=O)c1 (stereo unspecified),n,n,n,n,n,x,x,x,x,x
CCC(C)Nc1nc(OC(C(F)(F)F)C(F)(F)F)nc(OC(C(F)(F)F)C(F)(F)F)n1 (stereo unspecified),7,n,n,n,n,92,n,x,102%,90%
CCN1C(=O)CC(N2CCC(c3nc4ccccc4[nH]3)CC2)C1=O (stereo unspecified),6,n,n,n,n,32,n,x,n,73%
O=C(Nc1ccc(F)cc1)Nc1ccccc1F,n,n,n,n,n,x,x,x,x,x
Clc1ccc(-c2nc3ccccn3c2CN2CCOCC2)cc1,n,n,n,n,n,x,x,x,x,x
O=C(c1cc(COc2ccc3ncccc3c2)on1)N1CCCCCC1,7,n,n,n,n,114,n,n,101%,n
O=c1ccc2c(-c3ccccc3)c3ccc(O)cc3oc-2c1,24,n,n,n,n,+,0,x,n,n

# Screening results as filed in PubChem.
